Assay results as given in ChEMBL document CHEMBL1914366, “Bioassay-guided identification of an anti-inflammatory prenylated acylphloroglucinol from Melicope ptelefolia and molecular insights into its interaction with 5-lipoxygenase” (Bioorg Med Chem, 2011).
Activity calls are given as the source filed them. The calls are words filed in the database; no cut-off is given here.

What was measured:
[1] = tested on: Glycine max; assay: Inhibition of soybean 15-LOX type 1-B assessed as inhibition of conversion of linoleic acid to (9Z,11E)-(13S)-13-hydroperoxyoctadeca-9,11-dienoate at 25 ug/ml preincubated for 10 mins before substrate addition measured after 6 mins by spectrophotometry
Procedure, shortened: (§1)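 Soybean lipoxygenase type I-B (80 U/well) in sodium phosphate buffer (100 mM, pH 8.0) was incubated with sample in MeOH for 10 min at 25 °C. Linoleic acid was then added and A234 was followed for 6 min. Samples were run in triplicate. Pure compounds were screened at a final 25 µg/mL.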

[2] = Inhibition of soybean 15-LOX type 1-B assessed as inhibition of conversion of linoleic acid to (9Z,11E)-(13S)-13-hydroperoxyoctadeca-9,11-dienoate preincubated for 10 mins before substrate addition measured after 6 mins by spectrophotometry; set-up: species or system Glycine max; procedure, shortened: as §1
[3] = Metal chelating activity of the compound assessed as formation of iron complex in PBS at pH 7.4 at 50 uM after 10 secs by UV-vis spectrometry in presence of 100 uM FeSO4; type: functional
Procedure, shortened: (§2)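 Compound was taken from a 1 mM methanol stock and diluted to 50 µM in PBS (10 mM, pH 7.4). Salt solution (CuSO4, FeCl3 or FeSO4) was added at 50 or 100 µM. Absorption spectra from 200–600 nm were recorded after 10 s and compared with the compound alone.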

[4] = target: T1, Polyunsaturated fatty acid 5-lipoxygenase (Mus musculus, UniProt P48999); assay: (§3) Inhibition of 5-LOX in calcium ionophore A23187-stimulated NMRI mouse macrophage assessed as inhibition of LTC4 production preincubated for 60 mins before stimulation measured after 2 hrs by ELISA
T1 sequence (P48999 whole entry): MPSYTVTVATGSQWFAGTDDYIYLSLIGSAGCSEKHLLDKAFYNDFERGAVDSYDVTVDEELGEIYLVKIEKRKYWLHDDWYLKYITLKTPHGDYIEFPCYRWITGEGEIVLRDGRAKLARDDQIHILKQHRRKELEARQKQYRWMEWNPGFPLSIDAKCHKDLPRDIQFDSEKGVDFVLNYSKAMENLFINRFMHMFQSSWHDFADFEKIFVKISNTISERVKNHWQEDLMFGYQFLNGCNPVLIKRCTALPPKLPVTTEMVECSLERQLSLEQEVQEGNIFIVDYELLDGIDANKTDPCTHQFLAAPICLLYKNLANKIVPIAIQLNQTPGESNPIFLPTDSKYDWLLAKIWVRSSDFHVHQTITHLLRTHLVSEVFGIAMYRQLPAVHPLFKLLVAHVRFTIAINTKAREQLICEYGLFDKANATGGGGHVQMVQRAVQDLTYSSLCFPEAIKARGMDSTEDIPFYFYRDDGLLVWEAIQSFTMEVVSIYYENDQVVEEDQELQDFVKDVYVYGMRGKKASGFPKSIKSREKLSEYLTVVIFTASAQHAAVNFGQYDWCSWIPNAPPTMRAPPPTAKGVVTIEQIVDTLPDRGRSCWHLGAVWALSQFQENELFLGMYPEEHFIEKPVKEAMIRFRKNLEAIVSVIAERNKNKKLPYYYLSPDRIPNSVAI
Procedure, shortened: (§4)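 Male NMRI mice (20 ± 5 g) were given 1 ml thioglycolate ip and peritoneal macrophages were lavaged with PBS 3 days later. Cells were adhered overnight at 5 × 10^5 cells/well and then moved to serum-free DMEM. Compound was added for 60 min at 37 °C, then A23187 to a final 10^-6 M for 2 h. Supernatant cysLTs were measured by ELISA against a standard curve. Values are mean ± S.D., mostly triplicate, compared by unpaired t-test.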

[5] = target: T2, Polyunsaturated fatty acid 5-lipoxygenase (Mus musculus) (UniProt P48999); assay: as §3; procedure, shortened: as §4
T2 sequence (whole entry): T1 sequence (P48999 whole entry)

[6] = target: T3, Prostaglandin G/H synthase 1 (Homo sapiens, UniProt P23219); assay: Inhibition of COX1 in human platelets assessed as inhibition of conversion of arachidonic acid to PGE2 preincubated for 15 mins before substrate addition measured after 15 mins by enzyme immunoassay
T3 sequence (P23219 whole entry): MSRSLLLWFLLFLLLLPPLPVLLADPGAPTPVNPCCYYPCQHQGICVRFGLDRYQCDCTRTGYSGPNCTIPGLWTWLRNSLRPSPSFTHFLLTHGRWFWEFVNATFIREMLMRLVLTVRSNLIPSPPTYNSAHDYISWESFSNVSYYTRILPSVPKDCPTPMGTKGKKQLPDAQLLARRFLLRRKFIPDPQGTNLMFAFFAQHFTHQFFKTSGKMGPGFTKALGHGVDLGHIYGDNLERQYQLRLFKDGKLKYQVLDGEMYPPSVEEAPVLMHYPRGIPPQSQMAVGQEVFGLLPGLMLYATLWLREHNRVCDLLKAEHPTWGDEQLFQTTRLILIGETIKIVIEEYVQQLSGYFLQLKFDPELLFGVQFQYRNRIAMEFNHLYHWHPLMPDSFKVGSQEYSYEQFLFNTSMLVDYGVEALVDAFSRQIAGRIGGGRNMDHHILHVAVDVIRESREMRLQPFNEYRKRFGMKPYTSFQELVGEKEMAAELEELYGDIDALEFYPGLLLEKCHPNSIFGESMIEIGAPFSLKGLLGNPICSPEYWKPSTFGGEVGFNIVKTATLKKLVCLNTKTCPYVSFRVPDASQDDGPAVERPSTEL
Procedure, shortened: (§5)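 Human platelets (5 × 10^7/ml) in HBSS (15 mM, pH 7.4) were incubated with compound or vehicle for 15 min at 37 °C. Arachidonic acid (100 µM) was added for 15 min and the reaction was stopped with 1 N HCl. PGE2 was measured by EIA. The assay was run by a contract laboratory.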

[7] = target: T3, Prostaglandin G/H synthase 1; assay: Inhibition of COX1 in human platelets assessed as inhibition of conversion of arachidonic acid to PGE2 at 0.1 uM preincubated for 15 mins before substrate addition measured after 15 mins by enzyme immunoassay; procedure, shortened: as §5
[8] = tested on: Radical scavenging activity; assay: Antioxidant activity assessed as DPPH radical scavenging activity; type: functional
Procedure, shortened: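 DPPH radical scavenging run by a previously published method, with quercetin as positive control; triplicate tests, with absorbances averaged before calculating activity.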

[9] = target: T4, Polyunsaturated fatty acid 5-lipoxygenase (Homo sapiens) (UniProt P09917); assay: Inhibition of human 5-LOX in human peripheral blood mononuclear leukocytes assessed as inhibition of calymycin A23187 stimulated LTB4 production at 10 uM preincubated for 15 mins before stimulation measured after 15 mins by enzyme immunoassay
T4 sequence (whole entry): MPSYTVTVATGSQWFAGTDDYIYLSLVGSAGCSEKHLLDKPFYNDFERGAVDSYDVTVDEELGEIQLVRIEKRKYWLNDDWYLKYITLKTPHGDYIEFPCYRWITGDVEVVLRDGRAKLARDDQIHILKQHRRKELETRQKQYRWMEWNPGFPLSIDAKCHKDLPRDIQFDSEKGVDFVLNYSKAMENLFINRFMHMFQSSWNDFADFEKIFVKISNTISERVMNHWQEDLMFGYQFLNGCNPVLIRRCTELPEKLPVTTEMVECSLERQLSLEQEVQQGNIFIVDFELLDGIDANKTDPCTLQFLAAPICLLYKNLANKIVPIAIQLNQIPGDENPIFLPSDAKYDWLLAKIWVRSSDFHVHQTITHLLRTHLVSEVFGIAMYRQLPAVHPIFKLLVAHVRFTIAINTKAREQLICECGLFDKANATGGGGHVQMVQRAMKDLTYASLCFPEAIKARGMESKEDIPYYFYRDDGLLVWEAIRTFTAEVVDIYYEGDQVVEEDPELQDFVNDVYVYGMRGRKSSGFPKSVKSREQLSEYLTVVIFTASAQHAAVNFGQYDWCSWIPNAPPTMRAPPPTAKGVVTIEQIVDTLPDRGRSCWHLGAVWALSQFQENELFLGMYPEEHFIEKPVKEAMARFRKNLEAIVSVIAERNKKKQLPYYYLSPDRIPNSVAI
Procedure, shortened: (§6)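 Human peripheral blood mononuclear leukocytes (5 × 10^6 cells/ml) in HBSS were preincubated with compound or vehicle for 15 min at 37 °C. Calcimycin (A23187, 30 µM) was added for a further 15 min and the reaction was stopped with 1 N HCl. LTB4 was quantified by EIA. The assay was run by a contract laboratory.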

[10] = target: T5, Prostaglandin G/H synthase 2 (Homo sapiens) (UniProt P35354); assay: Inhibition of human recombinant COX2 expressed in insect Sf21 cells assessed as inhibition of conversion of arachidonic acid to PGE2 at 1 uM preincubated for 15 mins before substrate addition measured after 5 mins by enzyme immunoassay
T5 sequence (whole entry): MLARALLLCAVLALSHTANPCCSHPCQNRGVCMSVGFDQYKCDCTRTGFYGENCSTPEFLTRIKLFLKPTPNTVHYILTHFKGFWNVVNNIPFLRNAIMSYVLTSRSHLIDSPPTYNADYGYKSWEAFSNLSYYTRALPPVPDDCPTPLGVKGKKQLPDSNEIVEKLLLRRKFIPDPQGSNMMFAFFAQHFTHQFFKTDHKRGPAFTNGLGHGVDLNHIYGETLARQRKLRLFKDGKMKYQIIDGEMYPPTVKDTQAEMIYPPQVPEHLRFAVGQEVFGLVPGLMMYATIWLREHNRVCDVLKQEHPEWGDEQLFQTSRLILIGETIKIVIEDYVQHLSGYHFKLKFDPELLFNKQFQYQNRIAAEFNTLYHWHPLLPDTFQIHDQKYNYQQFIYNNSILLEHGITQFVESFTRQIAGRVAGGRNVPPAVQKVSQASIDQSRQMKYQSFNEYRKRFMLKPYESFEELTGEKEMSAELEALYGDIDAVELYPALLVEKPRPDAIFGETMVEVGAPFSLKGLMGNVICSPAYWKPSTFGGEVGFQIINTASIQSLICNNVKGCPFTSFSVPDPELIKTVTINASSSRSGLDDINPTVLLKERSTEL
Procedure, shortened: (§7)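 Human recombinant COX-2 expressed in Sf21 cells (0.11 U) was preincubated with compound or vehicle, 1 mM reduced GSH, 500 µM phenol and 1 µM hematin in Tris-HCl (100 mM, pH 7.7) for 15 min at 37 °C. Arachidonic acid (0.3 mM) was added for 5 min and the reaction was stopped with 1 N HCl. After centrifugation, PGE2 was measured by EIA.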

[11] = target: T4, Polyunsaturated fatty acid 5-lipoxygenase (Homo sapiens); assay: Inhibition of human 5-LOX in human peripheral blood mononuclear leukocytes assessed as inhibition of calymycin A23187 stimulated LTB4 production at 0.1 uM preincubated for 15 mins before stimulation measured after 15 mins by enzyme immunoassay; procedure, shortened: as §6
[12] = target: T5, Prostaglandin G/H synthase 2 (Homo sapiens); assay: Inhibition of human recombinant COX2 expressed in insect Sf21 cells assessed as inhibition of conversion of arachidonic acid to PGE2 at 0.1 uM preincubated for 15 mins before substrate addition measured after 5 mins by enzyme immunoassay; procedure, shortened: as §7
[13] = target: T5, Prostaglandin G/H synthase 2 (Homo sapiens); assay: Inhibition of human recombinant COX2 expressed in insect Sf21 cells assessed as inhibition of conversion of arachidonic acid to PGE2 at 10 nM preincubated for 15 mins before substrate addition measured after 5 mins by enzyme immunoassay; procedure, shortened: as §7
[14] = target: T4, Polyunsaturated fatty acid 5-lipoxygenase (Homo sapiens); assay: Inhibition of human 5-LOX in human peripheral blood mononuclear leukocytes assessed as inhibition of calymycin A23187 stimulated LTB4 production at 10 nM preincubated for 15 mins before stimulation measured after 15 mins by enzyme immunoassay; procedure, shortened: as §6
[15] = target: T3, Prostaglandin G/H synthase 1; assay: Inhibition of COX1 in human platelets assessed as inhibition of conversion of arachidonic acid to PGE2 at 10 uM preincubated for 15 mins before substrate addition measured after 15 mins by enzyme immunoassay; procedure, shortened: as §5
[16] = Metal chelating activity of the compound assessed as formation of iron complex in PBS at pH 7.4 at 50 uM after 10 secs by UV-vis spectrometry in presence of 100 uM FeCl3; type: functional; procedure, shortened: as §2
[17] = target: T5, Prostaglandin G/H synthase 2 (Homo sapiens); assay: Inhibition of human recombinant COX2 expressed in insect Sf21 cells assessed as inhibition of conversion of arachidonic acid to PGE2 at 10 uM preincubated for 15 mins before substrate addition measured after 5 mins by enzyme immunoassay; procedure, shortened: as §7
[18] = Metal chelating activity of the compound assessed as formation of copper complex in PBS at pH 7.4 at 50 uM after 10 secs by UV-vis spectrometry in presence of 100 uM CuSO4; type: functional; procedure, shortened: as §2
[19] = target: T3, Prostaglandin G/H synthase 1; assay: Inhibition of COX1 in human platelets assessed as inhibition of conversion of arachidonic acid to PGE2 at 1 uM preincubated for 15 mins before substrate addition measured after 15 mins by enzyme immunoassay; procedure, shortened: as §5
[20] = target: T3, Prostaglandin G/H synthase 1; assay: Inhibition of COX1 in human platelets assessed as inhibition of conversion of arachidonic acid to PGE2 at 10 nM preincubated for 15 mins before substrate addition measured after 15 mins by enzyme immunoassay; procedure, shortened: as §5
[21] = Cytotoxicity against NMRI mouse macrophages by MTT assay; type: cell-based; conditions: macrophage
Procedure, shortened: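 Macrophages from the 5-LOX assay wells were used after supernatant collection. Cells received MTT (5 mg/ml in PBS, 20 µl/well) for 4 h at 37 °C, then the formazan was dissolved in DMSO and absorbance was read at 550 nm. Values are mean ± S.D., mostly from triplicate determinations.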

[22] = target: T4, Polyunsaturated fatty acid 5-lipoxygenase (Homo sapiens); assay: Inhibition of human 5-LOX in human peripheral blood mononuclear leukocytes assessed as inhibition of calymycin A23187 stimulated LTB4 production at 1 uM preincubated for 15 mins before stimulation measured after 15 mins by enzyme immunoassay; procedure, shortened: as §6
[23] = target: T6, Polyunsaturated fatty acid 5-lipoxygenase (Homo sapiens, UniProt P09917); assay: Inhibition of human 5-LOX in human peripheral blood mononuclear leukocytes assessed as inhibition of calymycin A23187-stimulated LTB4 production preincubated for 15 mins before stimulation measured after 15 mins by enzyme immunoassay; procedure, shortened: as §6
T6 sequence (P09917 whole entry): T4 sequence (whole entry)

[24] = target: T7, Prostaglandin G/H synthase 2 (Homo sapiens, UniProt P35354); assay: Inhibition of human recombinant COX2 expressed in insect Sf21 cells assessed as inhibition of conversion of arachidonic acid to PGE2 preincubated for 15 mins before substrate addition measured after 5 mins by enzyme immunoassay; procedure, shortened: as §7
T7 sequence (P35354 whole entry): T5 sequence (whole entry)

CC(Cc1ccc(O)c(O)c1)C(C)Cc1ccc(O)c(O)c1 (stereo unspecified) [NORDIHYDROGUAIARETIC ACID]
inhibition [1]: 88.8%
IC50 [2]: 9.82 µM

CC(=O)c1c(O)cc(O)c(C/C=C(\C)CCC=C(C)C)c1O
Activity [3]: inactive
IC50 [4]: 1.8 µM
inhibition [5]: Dose-dependent effect
IC50 [6]: 6.9 µM
inhibition [7]: -1%
IC50 [8]: 46 µM
inhibition [9]: 102%
inhibition [10]: 60%
inhibition [11]: 13%
inhibition [12]: 28%
inhibition [13]: 14%
inhibition [14]: 6%
inhibition [15]: 91%
Activity [16]: inactive
IC50 [2]: 20.4 µM
inhibition [17]: 100%
Activity [18]: inactive
inhibition [19]: -9%
inhibition [20]: -5%
Activity [21]: Non-toxic
inhibition [22]: 75%
IC50 [23]: 0.42 µM
IC50 [24]: 0.4 µM

O=c1c(O)c(-c2ccc(O)c(O)c2)oc2cc(O)cc(O)c12 [QUERCETIN]
IC50 [8]: 6.91 µM
